From PubChem BioAssay
CAL PDZ FP-1 – blocks peptide binding to the human CAL PDZ domain; Q9HD26; purified CAL PDZ, TMR-peptide fluorescence polarization, 1 h; inhibition, % at 24.9 µM; actives 0.92% (n = 300,000);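 active means mean inhibition of at least 30% with at least half of replicates also reaching 30%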;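 further: 0% = DMSO neutral control and 100% = excess unlabeled competitor peptide PRC23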
miR-122 sensor – blocks miR-122 activity in Huh7 sensor cells; Huh7 miR-122 Renilla luciferase sensor, 48 h; neutral wells = 0, positive control = 100; activation (reporter increase), % at 12.5 µM; AID 602342; actives 0.3% (n = 340,000);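 active means mean replicate activation score at least 90 and every replicate individually at or above 90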;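 further: higher luciferase means less miR-122 activity so hits act as miR-122 inhibitors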
PvdQ acylase – P. aeruginosa PvdQ acylase inhibition; purified PvdQ acylase, fluorescence plate reader; actives 0.063% (n = 340,000); inhibition, % at 10 µM; in the data active means inhibition above about 30%, passing the limit was not always enough;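 further: 0% = vehicle neutral wells and 100% = reference inhibitor wells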
CAL PDZ FP-2 – inhibitors of human CAL PDZ peptide binding; Q9HD26; purified CAL PDZ, TMR-peptide fluorescence polarization, 1 h; inhibition, % at 20 µM; actives 0.02% (n = 330,000); AID 504414;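 active means highest replicate inhibition of at least 40%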;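 further: plate controls were DMSO neutral control wells for no effect and unlabeled competitor peptide control wells for full effect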
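Material: tagged CAL PDZ domain; buffer or medium: 25 mM sodium phosphate pH 7.4, 150 mM NaCl, TCEP, IgG, Thesit; compound dosing: single point, 20 µM; schedule: 1 h incubation at room temperature before polarization reading; measured by: FP readout, S and P plane fluorescence; read-out basis: percent inhibition from loss of millipolarization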
* marks the source's active call; other numbers are inactive results; [ ] = another dose, or the depositor's remark. Shown are actives, neighbours in structure and some others; about 0.95% of the full set was active somewhere.

What do the screens show for `Cc1cc(C)c2c(CN3CCCCC3)cc(=O)oc2c1`?
CAL PDZ FP-1: 2; PvdQ acylase: -1; CAL PDZ FP-2: -1

What do the screens show for `CN1C(=O)c2cc(NC(=O)Cc3ccccc3)ccc2OC[C@H]2O[C@H](CC(=O)NCC3CC3)CC[C@@H]21`?
miR-122 sensor: 42[16.7 µM]

How did CC(C)CN1CCC(=O)N(CCN=[N+]=[N-])CC1 do in these assays?
CAL PDZ FP-1: 3; miR-122 sensor: -15; PvdQ acylase: -1; CAL PDZ FP-2: 0

What do the screens show for `COc1ccc(C(CNC(=O)C2COc3ccccc3O2)N2CCCC2)cc1` (stereo not given)?
CAL PDZ FP-1: 68*; miR-122 sensor: -2; PvdQ acylase: -18; CAL PDZ FP-2: 0

How did CC(=O)Nc1sc2c(c1C(N)=O)CCC2 do in these assays?
CAL PDZ FP-1: 68*; miR-122 sensor: -14; PvdQ acylase: -9

What do the screens show for `CC1Cc2ccccc2N1C(=O)COC(=O)c1cccc(Br)c1` (stereo not given)?
CAL PDZ FP-1: 182*; miR-122 sensor: -2; PvdQ acylase: -17; CAL PDZ FP-2: -2

What do the screens show for `CCn1cc(C2=NC(CC(C)C)CO2)c2ccccc21` (stereo not given)?
CAL PDZ FP-1: 65*; miR-122 sensor: 3; PvdQ acylase: -15; CAL PDZ FP-2: -2

What do the screens show for `COc1ccc(OC)c(S(=O)(=O)Nc2ccccc2C(F)(F)F)c1`?
CAL PDZ FP-1: 0; miR-122 sensor: 116*; PvdQ acylase: 2; CAL PDZ FP-2: 0

Results for COc1ccc(CNC(=O)CCCn2nc(C)c([N+](=O)[O-])c2C)cc1OC ?
CAL PDZ FP-1: 0; PvdQ acylase: -6; CAL PDZ FP-2: -2

Results for Cc1cc(OCC(=O)NCC(c2cccs2)N2CCOCC2)ccc1C(C)C (stereo not given) ?
CAL PDZ FP-1: -5; miR-122 sensor: 5; PvdQ acylase: -2; CAL PDZ FP-2: -2

How did O=C(NNS(=O)(=O)c1cccc(Cl)c1Cl)c1cccc(S(=O)(=O)N2CCOCC2)c1 do in these assays?
CAL PDZ FP-1: 1; miR-122 sensor: 20; PvdQ acylase: 0; CAL PDZ FP-2: -2

What do the screens show for `CCCCn1c(O)c(N=Nc2ccccc2O)c2ccccc21`?
CAL PDZ FP-1: 37*; miR-122 sensor: 5; PvdQ acylase: -2; CAL PDZ FP-2: 0

Results for O=C(c1[nH]c(C(F)(F)F)nc1-c1ccccc1)N1CCN(c2ncccc2C(F)(F)F)CC1 ?
miR-122 sensor: 2

How did Cc1nc(SCC(=O)O)c(C#N)c2c1CCCC2 do in these assays?
CAL PDZ FP-1: 76*; miR-122 sensor: -12; PvdQ acylase: -9; CAL PDZ FP-2: -4

What do the screens show for `CCCN(C)C[C@H]1Oc2cc(C#Cc3cccnc3)ccc2S(=O)(=O)N([C@@H](C)CO)C[C@H]1C`?
miR-122 sensor: -16[16.7 µM]

Results for CC(C)NC(=O)NS(=O)(=O)c1cnccc1NC1CC2CCC1C2 (stereo not given) ?
CAL PDZ FP-1: 69*; miR-122 sensor: 4; PvdQ acylase: -11; CAL PDZ FP-2: 0

Results for CCCCC(NS(=O)(=O)c1ccc(OC)cc1)C(=O)O (stereo not given) ?
CAL PDZ FP-1: 49*; miR-122 sensor: -5; PvdQ acylase: -14; CAL PDZ FP-2: 3

How did N#Cc1c(C(F)(F)F)cc(-c2ccccc2)nc1SCc1nc(N)nc(N2CCOCC2)n1 do in these assays?
CAL PDZ FP-1: -2; miR-122 sensor: -1; PvdQ acylase: 10; CAL PDZ FP-2: -3

What do the screens show for `O=C1CSC(=Nc2ccc(Cl)cc2)N1`?
CAL PDZ FP-1: 0; miR-122 sensor: 2; PvdQ acylase: -3; CAL PDZ FP-2: -1

What do the screens show for `Cc1ccc(/C(=N\S(=O)(=O)c2ccc(Br)cc2)Nc2ccccc2C)cc1`?
CAL PDZ FP-1: 65*; miR-122 sensor: 15; PvdQ acylase: -15; CAL PDZ FP-2: -1

Results for CC(=O)Nc1ccc(S(=O)(=O)Nc2cccc(-c3nc4ccccc4o3)c2)cc1 ?
CAL PDZ FP-1: -2; miR-122 sensor: 138*; PvdQ acylase: 5; CAL PDZ FP-2: -2

What do the screens show for `N#Cc1cnn2c1nc(N1CCCCC1)c1ccccc12`?
CAL PDZ FP-1: -5; miR-122 sensor: 134*; PvdQ acylase: 6; CAL PDZ FP-2: 0

What do the screens show for `CC(C)(C)NC(=O)CCSc1nnc(-c2ccco2)o1`?
CAL PDZ FP-1: 111*; miR-122 sensor: 3; PvdQ acylase: -14; CAL PDZ FP-2: 16

What do the screens show for `COc1ccc(OCCNS(=O)(=O)c2ccc3oc4ccccc4c3c2)cc1`?
CAL PDZ FP-1: 0; miR-122 sensor: 2; PvdQ acylase: -7; CAL PDZ FP-2: -3

Results for COc1ccc(S(=O)(=O)NC(Cc2ccccc2)C(=O)O)cc1 (stereo not given) ?
CAL PDZ FP-1: 2; miR-122 sensor: -3; PvdQ acylase: -1; CAL PDZ FP-2: 0

What do the screens show for `COc1ccc2[nH]c(=O)c(CN(C(=O)C3CCCO3)c3ccc(C)c(C)c3)cc2c1` (stereo not given)?
CAL PDZ FP-1: 48*; miR-122 sensor: 2; PvdQ acylase: -10; CAL PDZ FP-2: -1

What do the screens show for `CC(=O)N1c2ccc(S(=O)(=O)NCCc3ccccc3)cc2CC1C` (stereo not given)?
CAL PDZ FP-1: -4; miR-122 sensor: 153*; PvdQ acylase: -2; CAL PDZ FP-2: -2

How did CCOC(=O)C1=C(C)NC(C)=C(C(=O)OCC)C1C(=O)OCC(=O)NCc1ccccc1OC do in these assays?
CAL PDZ FP-1: 88*; miR-122 sensor: 20; PvdQ acylase: -8; CAL PDZ FP-2: 0

Results for O=C(NCc1nnnn1-c1ccc(Cl)cc1)C1CC(=O)N(c2ccc(F)cc2)C1 (stereo not given) ?
miR-122 sensor: -2

How did CC1CCCN(C(=O)COC(=O)/C=C/c2ccc(C(F)(F)F)cc2)C1 (stereo not given) do in these assays?
CAL PDZ FP-1: 72*; miR-122 sensor: -3; PvdQ acylase: -12; CAL PDZ FP-2: -1

What do the screens show for `O=Cc1cn[nH]c1-c1cccc([N+](=O)[O-])c1`?
CAL PDZ FP-1: -1; PvdQ acylase: -7; CAL PDZ FP-2: -1

What do the screens show for `Cc1ccc2c(c1)c1ncnc(N3CCN(c4ccccc4)CC3)c1n2C`?
CAL PDZ FP-1: -3; miR-122 sensor: -4; PvdQ acylase: -11; CAL PDZ FP-2: -1

What do the screens show for `O=C(Nc1ccc2[nH]c(=O)[nH]c2c1)c1cc(F)c(F)cc1Cl`?
CAL PDZ FP-1: 55*; miR-122 sensor: 4; PvdQ acylase: -13; CAL PDZ FP-2: 0

What do the screens show for `O=C(NCc1ccco1)c1nn2c(C(F)(F)F)cc(-c3cccs3)nc2c1Br`?
CAL PDZ FP-1: -3; miR-122 sensor: -6; PvdQ acylase: -6; CAL PDZ FP-2: -1

Results for Cc1ccc(NC(=O)COc2ccc(Br)cc2CO)cc1 ?
miR-122 sensor: 284*; PvdQ acylase: -9; CAL PDZ FP-2: -3

Results for COc1ccc(NS(=O)(=O)c2cc(NC(=O)c3ccc(=O)[nH]c3)ccc2C)cc1 ?
CAL PDZ FP-1: 2; miR-122 sensor: 100*; PvdQ acylase: 5; CAL PDZ FP-2: -2

How did CC(Sc1ccc(S(=O)(=O)N2CCOCC2)cn1)C(=O)Nc1ccc(Cl)cc1Cl (stereo not given) do in these assays?
miR-122 sensor: 5; PvdQ acylase: -7; CAL PDZ FP-2: 0

How did Cc1ccc(C)c(S(=O)(=O)NCCCn2ccnc2)c1 do in these assays?
CAL PDZ FP-1: -6; miR-122 sensor: 3; PvdQ acylase: -12; CAL PDZ FP-2: 0
